Assay results as given in ChEMBL document CHEMBL3864132, “Free fatty acid receptor 1 (GPR40) agonists containing spirocyclic periphery inspired by LY2881835” (Bioorg Med Chem, 2016).

How the values were obtained:
[1] = target: T1, Free fatty acid receptor 1 (Homo sapiens, UniProt O14842); assay: Agonist activity at human FFA1 receptor expressed in CHO cells assessed as induction of Ca2+ flux by fluo-8 dye based FLIPR assay; format: functional, cell-based
Method in brief: (§1)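 CHO cells stably expressing human GPR40 seeded 24 h before assay, loaded 1 h with Fluo-8 calcium dye, read on FLIPR. Agonist response taken as maximum fluorescence change over baseline; concentration-response curves fitted for EC50. Efficacy expressed relative to GW9508 at 5 μM.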

[2] = Intrinsic clearance in BALB/c mouse liver microsomes at 2 uM up to 40 mins by HPLC-MS analysis; format: ADME
Method in brief: (§2)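 Pooled liver microsomes from male BALB/c mice at 0.42 mg protein/ml in 100 mM potassium phosphate pH 7.4 with MgCl2, NADPH and a G6P/G6PDH regenerating system. Compound 2 μM (1.6% solvent), 37°C, five time points over 40 min, duplicates. Quenched in acetonitrile, analysed by HPLC-MS/MS. kel from ln(AUC) versus time; T1/2 = 0.693/kel; CLint scaled to incubation volume per mg microsomes.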

[3] = target: T2, Free fatty acid receptor 4 (Homo sapiens, UniProt Q5NUL3); assay: Agonist activity at human FFA4 receptor expressed in CHO cells assessed as induction of Ca2+ flux by fluo-8 dye based FLIPR assay; format: functional, cell-based
T2 sequence (Q5NUL3 whole entry): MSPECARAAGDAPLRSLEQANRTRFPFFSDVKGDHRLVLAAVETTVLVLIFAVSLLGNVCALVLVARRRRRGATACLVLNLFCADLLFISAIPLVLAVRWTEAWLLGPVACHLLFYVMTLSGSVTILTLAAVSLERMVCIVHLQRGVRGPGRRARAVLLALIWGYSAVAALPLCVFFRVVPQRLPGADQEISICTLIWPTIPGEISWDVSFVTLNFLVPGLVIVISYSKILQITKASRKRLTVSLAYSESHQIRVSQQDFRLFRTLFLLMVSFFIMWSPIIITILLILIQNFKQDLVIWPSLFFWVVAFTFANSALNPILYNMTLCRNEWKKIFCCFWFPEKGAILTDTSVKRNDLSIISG
Method in brief: (§3)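 CHO lines stably expressing the respective receptor (GPR43, GPR41 or GPR120) used for specificity screening. Cells loaded 1 h with Fluo-8 calcium dye and read by FLIPR; maximum fluorescence change over baseline taken as agonist response.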

[4] = Observed AUC infinity in JAXC57BL/6J mouse at 10 mg/kg, iv through bolus administration measured after 10 to 240 mins by HPLC-MS analysis; format: ADME, organism-based; parameters: dose 10 mg/kg, route intravenous, time infinity; settings: C57BL/6J, in vivo
Method in brief: (§4)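 Male C57BL/6J mice given 10 mg/kg as tail-vein bolus in 10% β-cyclodextrin (5 ml/kg). Plasma by cardiac puncture at 10, 30, 60, 120 and 240 min (n=5 per time point), stored at -70°C. Levels by HPLC-MS/MS; parameters from group data by linear trapezoidal rule.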

[5] = target: T3, Free fatty acid receptor 2 (Homo sapiens, UniProt O15552); assay: Agonist activity at human FFA2 receptor expressed in CHO cells assessed as induction of Ca2+ flux by fluo-8 dye based FLIPR assay; format: functional, cell-based; method in brief: as §3
T3 sequence (O15552 whole entry): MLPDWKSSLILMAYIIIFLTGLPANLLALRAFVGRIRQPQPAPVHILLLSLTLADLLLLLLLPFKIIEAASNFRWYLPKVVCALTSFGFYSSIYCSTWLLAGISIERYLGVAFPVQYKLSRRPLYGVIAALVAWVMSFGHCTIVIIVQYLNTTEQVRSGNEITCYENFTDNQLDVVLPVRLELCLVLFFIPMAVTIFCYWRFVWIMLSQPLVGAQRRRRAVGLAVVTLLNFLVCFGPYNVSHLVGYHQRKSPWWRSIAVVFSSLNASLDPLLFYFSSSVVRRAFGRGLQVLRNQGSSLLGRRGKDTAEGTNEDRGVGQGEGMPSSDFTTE

[6] = Tmax in JAXC57BL/6J mouse at 10 mg/kg, po administered through plastic gavage as single dose by HPLC-MS analysis; format: ADME, organism-based; settings: C57BL/6J, in vivo
Method in brief: (§5)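 Male C57BL/6J mice dosed orally by gavage, 10 mg/kg single dose in 10% β-cyclodextrin (5 ml/kg). Plasma sampled at 30, 60, 120, 240 and 360 min (n=5 per time point), with 360 min excluded from calculations. HPLC-MS/MS quantitation; Cmax, Tmax and AUC from group data by linear trapezoidal rule.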

[7] = Protein binding in human plasma at 1 uM after 5 hrs by HPLC-MS/MS analysis; format: ADME, cell-free; settings: read-out: PPB (converted)
Method in brief: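 Equilibrium dialysis (12–14 kDa MWCO) of plasma spiked at 1 μM (1% solvent) against PBS pH 7.4, 5 h at 37°C with shaking, quadruplicates. Chambers matrix-matched, precipitated with acetonitrile and analysed by HPLC-MS/MS. Bound % = (1 − buffer/plasma peak area) × 100; recovery checked against undialyzed spiked plasma.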

[8] = Oral bioavailability in JAXC57BL/6J mouse at 10 mg/kg administered through plastic gavage as single dose measured up to 240 mins by HPLC-MS analysis; format: ADME, organism-based; settings: C57BL/6J, in vivo
Method in brief: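 F = AUC0-∞ oral / AUC0-∞ i.v. × 100%, from male C57BL/6J mice given 10 mg/kg in 10% β-cyclodextrin by gavage or tail-vein bolus. n=5 per time point; plasma drug by HPLC-MS/MS.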

[9] = Cmax in JAXC57BL/6J mouse at 10 mg/kg, po administered through plastic gavage as single dose measured up to 240 mins by HPLC-MS analysis; format: ADME, organism-based; parameters: dose 10 mg/kg, route oral; settings: C57BL/6J, in vivo; method in brief: as §5
[10] = Cmax in JAXC57BL/6J mouse at 10 mg/kg, iv through bolus administration measured after 10 to 240 mins by HPLC-MS analysis; format: ADME, organism-based; parameters: dose 10 mg/kg, route intravenous; settings: C57BL/6J, in vivo; method in brief: as §4
[11] = Half life in BALB/c mouse liver microsomes at 2 uM by HPLC-MS analysis; format: ADME; method in brief: as §2
[12] = target: T4, Free fatty acid receptor 3 (Homo sapiens, UniProt O14843); assay: Agonist activity at human FFA3 receptor expressed in CHO cells assessed as induction of Ca2+ flux by fluo-8 dye based FLIPR assay; format: functional, cell-based; method in brief: as §3
T4 sequence (O14843 whole entry): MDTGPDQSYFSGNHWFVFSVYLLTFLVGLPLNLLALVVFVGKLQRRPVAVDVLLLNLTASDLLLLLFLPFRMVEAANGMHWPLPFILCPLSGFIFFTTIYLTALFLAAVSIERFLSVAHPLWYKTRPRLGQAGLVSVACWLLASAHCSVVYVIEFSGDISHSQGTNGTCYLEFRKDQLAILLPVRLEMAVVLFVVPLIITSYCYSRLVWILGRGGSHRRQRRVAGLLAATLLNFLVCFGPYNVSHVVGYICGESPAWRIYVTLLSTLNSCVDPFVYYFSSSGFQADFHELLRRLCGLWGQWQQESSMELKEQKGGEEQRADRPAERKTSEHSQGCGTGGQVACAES

[13] = Kinetic aqueous solubility of the compound in PBS buffer […] at pH 7.4 after 2 hrs by UV-Visible spectrophotometric analysis; format: physicochemical; settings: read-out: Kinetic_solubility
Method in brief: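 Equilibrated 2 h at 25°C with shaking, then filtered. Filtrates read by UV-Vis scan against 0–400 μM calibration curves in methanol/PBS.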

[14] = Tmax in JAXC57BL/6J mouse at 10 mg/kg, iv through bolus administration measured after 10 to 240 mins by HPLC-MS analysis; format: ADME, organism-based; settings: C57BL/6J, in vivo; method in brief: as §4
[15] = Apparent permeability from apical to basolateral side in human Caco2 cells at 10 uM by HPLC-MS analysis; format: ADME, cell-based; settings: Caco-2
Method in brief: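 Apical-to-basolateral transport across Caco-2 monolayers, integrity checked by TEER in every well. Compound at 10 μM, acceptor concentrations by HPLC-MS. Papp = (VA/(area × time)) × ([drug]acc/[drug]initial,donor), insert area 0.31 cm², in 10^-6 cm/s. Mean of n = 2.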

[16] = Observed AUC infinity in JAXC57BL/6J mouse at 10 mg/kg, po administered through plastic gavage as single dose measured up to 240 mins by HPLC-MS analysis; format: ADME, organism-based; parameters: dose 10 mg/kg, time infinity, route oral; settings: C57BL/6J, in vivo; method in brief: as §5
[17] = target: T1, Free fatty acid receptor 1; assay: Agonist activity at human FFA1 receptor expressed in CHO cells assessed as induction of Ca2+ flux by fluo-8 dye based FLIPR assay relative to GW9508; format: functional, cell-based; method in brief: as §1

T1 sequence (O14842 whole entry): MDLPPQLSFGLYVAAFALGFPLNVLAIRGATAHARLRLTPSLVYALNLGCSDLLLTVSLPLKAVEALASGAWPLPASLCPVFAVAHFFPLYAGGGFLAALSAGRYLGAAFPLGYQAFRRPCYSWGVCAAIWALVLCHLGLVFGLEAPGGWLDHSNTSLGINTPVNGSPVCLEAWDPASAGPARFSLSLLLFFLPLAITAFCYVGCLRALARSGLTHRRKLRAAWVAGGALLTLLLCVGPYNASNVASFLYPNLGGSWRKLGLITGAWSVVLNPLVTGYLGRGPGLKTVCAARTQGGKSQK

COC1CCOC2(CCN(Cc3ccc(COc4ccc(CCC(=O)O)cc4)cc3)CC2)C1 (stereo not drawn)
EC50 [1]: > 20 µM

COCCc1noc(CC2CCOC3(CCN(Cc4ccc(COc5ccc(CCC(=O)O)cc5)cc4)CC3)C2)n1 (stereo not drawn)
EC50 [1]: > 20 µM

Cl.O=C(O)CCc1ccc(OCc2ccc(CN3CCC4(CC3)CC(Cc3ccc(F)cc3)CCO4)cc2)cc1 (stereo not drawn)
CLint at 40 min, 2 µM [2]: 71.3 µL/min/mg
EC50 [3]: > 10 µM
AUC(0-inf) [4]: 1790 ng·h/mL
EC50 [5]: > 10 µM
Tmax [6]: 30 min
fraction unbound at 5 h, 1 µM [7]: 0.017
bioavailability [8]: 10.3%
Cmax [9]: 226 ng/mL
Cmax [10]: 2770 ng/mL
half-life at 2 µM [11]: 23.4 min
EC50 [12]: > 10 µM
solubility kinetic at 2 h [13]: 143 µM
Tmax [14]: 10 min
Papp A→B at 10 µM [15]: 8.7 ×10⁻⁶ cm/s
EC50 [1]: 0.41 µM
AUC(0-inf) [16]: 184 ng·h/mL
Emax [17]: 88%

CC1CCOC2(CCN(Cc3ccc(COc4ccc(CCC(=O)O)cc4)cc3)CC2)C1 (stereo not drawn)
EC50 [1]: > 20 µM

O=C(O)CCc1ccc(OCc2ccc(CN3CCC4(CC3)CC(Cc3nc(C5CC5)no3)CCO4)cc2)cc1 (stereo not drawn)
EC50 [1]: 4.54 µM
Emax [17]: 53%

O=C(O)CCc1ccc(OCc2ccc(CN3CCC4(CC3)CC(OCc3ccccc3)CCO4)cc2)cc1 (stereo not drawn)
EC50 [1]: 1.16 µM
Emax [17]: 100%

O=C(O)CCc1ccc(OCc2ccc(CN3CCC4(CC3)CC(OCc3ccc(F)cc3)CCO4)cc2)cc1 (stereo not drawn)
EC50 [1]: 2.01 µM
Emax [17]: 75%

CCOC1CCOC2(CCN(Cc3ccc(COc4ccc(CCC(=O)O)cc4)cc3)CC2)C1 (stereo not drawn)
EC50 [1]: > 20 µM

O=C(O)CCc1ccc(OCc2ccc(CN3CCC4(CC3)CC(OCC3CC3)CCO4)cc2)cc1 (stereo not drawn)
EC50 [1]: > 20 µM

Cc1ccc(CC2CCOC3(CCN(Cc4ccc(COc5ccc(CCC(=O)O)cc5)cc4)CC3)C2)cc1.Cl (stereo not drawn)
CLint at 40 min, 2 µM [2]: 173 µL/min/mg
EC50 [3]: > 10 µM
EC50 [5]: > 10 µM
fraction unbound at 5 h, 1 µM [7]: 0.002
half-life at 2 µM [11]: 9.6 min
EC50 [12]: > 10 µM
solubility kinetic at 2 h [13]: 69 µM
Papp A→B at 10 µM [15]: 10.4 ×10⁻⁶ cm/s
EC50 [1]: 0.077 µM
Emax [17]: 74%

COc1ccc(CC2CCOC3(CCN(Cc4ccc(COc5ccc(CCC(=O)O)cc5)cc4)CC3)C2)cc1.Cl (stereo not drawn)
CLint at 40 min, 2 µM [2]: 141 µL/min/mg
EC50 [3]: > 10 µM
EC50 [5]: > 10 µM
fraction unbound at 5 h, 1 µM [7]: 0.007
half-life at 2 µM [11]: 11.8 min
EC50 [12]: > 10 µM
solubility kinetic at 2 h [13]: 42 µM
Papp A→B at 10 µM [15]: 15.8 ×10⁻⁶ cm/s
EC50 [1]: 0.28 µM
Emax [17]: 100%
